Where “and” joins values, the source holds several entries; their conditions need not be identical. Equal values may be shown once.
Experiments:
Mus musculus [1] = experiment: Uptake of the [14C]-compound in mouse liver 5 minutes after sc administration of 90 mg/kg.; type: functional; details: route subcutaneous
In short: (§1)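 Mice were given the 14C-labeled compound sc in 25% propylene glycol in water and killed at 5 min. Liver was removed, weighed and homogenized in 1% SDS in 6 M urea with 19 mM EDTA and 0.03 M phosphate, pH 7.4. Homogenate aliquots were counted by liquid scintillation, and uptake per gram of tissue was calculated. Mean ± SEM, n = 3.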

Mus musculus [2] = experiment: Uptake of the [14C]-compound in mouse brain 15 minutes after sc administration of 90 mg/kg.; type: functional; details: route subcutaneous
In short: (§2)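 [14C]-labeled ester injected sc into mice in 25% propylene glycol/water. At the stated time, brain and liver were homogenized in SDS/urea/EDTA phosphate solvent, pH 7.4, and counted by liquid scintillation. Uptake was calculated per gram tissue (nmol/g).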

[3] = target: GABA-A receptor; anion channel; experiment: Inhibition of [3H]GABA binding to synaptic membranes from rat cerebellum; type: tissue-based
In short: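 [3H]GABA (15 nM) binding to rat cerebellum synaptic membranes. At least two concentrations above and below IC50, each at least in triplicate. IC50 was obtained by fitting linearized transformations of the data.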

Mus musculus [4] = experiment: Evaluation of General motor activity in mouse 60 mins postinjection (ip) of 36 mg/kg =; type: functional
In short: (§3)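 Male BALB-c mice (18-24 g) given compound ip in 25% propylene glycol/water. Each was monitored singly for 60 min in an electronic activity monitor. Cumulative activity was expressed as % of vehicle control; mean ± SEM, n = 6, t test.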

Mus musculus [5] = experiment: Anticonvulsant activity is the ability to increase the survival time of mouse ssubjected to bicuculline induced seizures at 24 hr after pretreament with compound (17mg/kg, ip); type: functional
Mus musculus [6] = experiment: Anticonvulsant activity is the ability to delay the onset of bicuculline induced seizures in mouse at 24 hr after pretreament with compound (17 mg/kg, ip); type: functional
In short: (§4)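 Mice given test article ip 24 h before bicuculline (0.3 mg/kg sc). Latency to onset of generalized tonic-clonic seizures was recorded in seconds and expressed as % of saline control. Means ± SEM, n ≥ 6 per group.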

Mus musculus [7] = experiment: Anticonvulsant activity is the ability to increase the survival time of mouse ssubjected to bicuculline induced seizures at 24 hr after pretreament with compound (12 mg/kg, ip); type: functional
Mus musculus [8] = experiment: Anticonvulsant activity is the ability to increase the survival time of mouse ssubjected to bicuculline induced seizures at 24 hr after pretreament with compound (36 mg/kg, ip); type: functional
Mus musculus [9] = experiment: Anticonvulsant activity is the ability to increase the survival time of mouse ssubjected to bicuculline induced seizures at 24 hr after pretreament with compound (50 mg/kg, ip); type: functional
Mus musculus [10] = experiment: Anticonvulsant activity is the ability to delay the onset of bicuculline induced seizures in mouse at 24 hr after pretreament with compound (36 mg/kg, ip); type: functional; in short: as §4
Mus musculus [11] = experiment: Anticonvulsant activity is the ability to delay the onset of bicuculline induced seizures in mouse at 24 hr after pretreament with compound (25 mg/kg, ip); type: functional; in short: as §4
Mus musculus [12] = experiment: Brain penetration index is the ratio of the uptake in brain/liver X 100, 5 min after sc administration of 90 mg/kg of the [14C]-compound.; type: functional; details: route subcutaneous
In short: (§5)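 [14C]-labeled ester injected sc into mice in 0.5 mL of 25% propylene glycol in water, killed at 5 min. Brain and liver were weighed and homogenized in SDS/6 M urea/EDTA phosphate solvent, pH 7.4, then counted by liquid scintillation. BPI = [brain]/[liver] × 100. Means ± SEM, n = 3.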

Mus musculus [13] = experiment: Anticonvulsant activity is the ability to delay the onset of bicuculline induced seizures in mouse at 24 hr after pretreament with compound (50 mg/kg, ip); type: functional; in short: as §4
Mus musculus [14] = experiment: Uptake of the [14C]-compound in mouse brain 45 minutes after sc administration of 90 mg/kg.; type: functional; details: route subcutaneous; in short: as §2
Mus musculus [15] = experiment: Uptake of the [14C]-compound in mouse brain 5 minutes after sc administration of 90 mg/kg.; type: functional; details: route subcutaneous; in short: as §2
Mus musculus [16] = experiment: Anticonvulsant activity is the ability to delay the onset of bicuculline induced seizures in mouse at 24 hr after pretreament with compound (12mg/kg, ip); type: functional; in short: as §4
Mus musculus [17] = experiment: Evaluation of General motor activity in mouse 60 mins postinjection (ip) of 12 mg/kg; type: functional; in short: as §3
Mus musculus [18] = experiment: Anticonvulsant activity is the ability to increase the survival time of mouse ssubjected to bicuculline induced seizures at 24 hr after pretreament with compound (25 mg/kg, ip); type: functional
Mus musculus [19] = experiment: Evaluation of General motor activity in mouse at dose 200 mg/kg; type: functional; in short: as §3
[20] = Partition coefficient in 1-octanol/water system measured using radio active compounds; type: physicochemical
In short: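 1-Octanol/water partition coefficient, measured with the 14C-labeled compounds.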

[21] = Partition coefficient in 1-octanol/water system; type: physicochemical
In short: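 1-Octanol/water partition coefficient determined with the U-14C-labeled esters, read by radioactivity.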

Mus musculus [22] = experiment: Uptake of the [14C]-compound in mouse brain 15 minutes after sc administration of 41 mg/kg.; type: functional; details: route subcutaneous; in short: as §2
Mus musculus [23] = experiment: Uptake of the [14C]-compound in mouse brain 5 minutes after sc administration of 41 mg/kg.; type: functional; details: route subcutaneous; in short: as §2
Mus musculus [24] = experiment: Brain penetration index is the ratio of the uptake in brain/liver X 100, 5 min after sc administration of 41 mg/kg of the [14C]-compound.; type: functional; details: route subcutaneous; in short: as §5
Mus musculus [25] = experiment: Uptake of the [14C]-compound in mouse liver 5 minutes after sc administration of 41 mg/kg.; type: functional; details: route subcutaneous; in short: as §1
Mus musculus [26] = experiment: Evaluation of General motor activity in mouse 60 mins postinjection (ip) of 16 mg/kg; type: functional; in short: as §3
Mus musculus [27] = experiment: Anticonvulsant activity is the ability to increase the survival time of mouse ssubjected to bicuculline induced seizures at 24 hr after pretreament with compound (3 mg/kg, ip); type: functional
Mus musculus [28] = experiment: Brain penetration index is the ratio of the uptake in brain/liver X 100, 5 min after sc administration of 24 mg/kg of the [14C]-compound.; type: functional; details: route subcutaneous; in short: as §5
Mus musculus [29] = experiment: Uptake of the [14C]-compound in mouse liver 60 minutes after sc administration of 24 mg/kg.; type: functional; details: route subcutaneous, in the assay text read “mouse brain” for “mouse liver”
Mus musculus [30] = experiment: Anticonvulsant activity is the ability to delay the onset of bicuculline induced seizures in mouse at 24 hr after pretreament with compound (16 mg/kg, ip); type: functional; in short: as §4
Mus musculus [31] = experiment: Evaluation of General motor activity in mouse 60 mins postinjection (ip) of 10 mg/kg; type: functional; in short: as §3
Rattus norvegicus [32] = species on record: Rattus norvegicus; experiment: Enzymatic hydrolysis of cholesteryl [14C]-compound by Rat Brain Homogenate at 10 min; type: functional
In short: (§6)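 Cholesteryl-[14C]GABA ester (3 mg/mL) incubated at 37 °C with rat brain homogenate 10,000g supernatant (S1; 0.8 mg/mL protein). Aliquots were quenched with ethanol and run on silica TLC (CHCl3/MeOH/HOAc 18:6:1) to quantify unreacted substrate (nmol). Control was the initial substrate amount.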

Mus musculus [33] = experiment: Anticonvulsant activity is the ability to delay the onset of bicuculline induced seizures in mouse at 24 hr after pretreament with compound (84 mg/kg, ip); type: functional; in short: as §4
Mus musculus [34] = experiment: Uptake of the [14C]-compound in mouse liver 5 minutes after sc administration of 24 mg/kg.; type: functional; details: route subcutaneous; in short: as §2
Mus musculus [35] = experiment: Uptake of the [14C]-compound in mouse brain 5 minutes after sc administration of 24 mg/kg.; type: functional; details: route subcutaneous; in short: as §2
Mus musculus [36] = experiment: Uptake of the [14C]-compound in mouse liver 180 min after sc administration of 24 mg/kg.; type: functional; details: route subcutaneous, in the assay text read “mouse brain” for “mouse liver”; in short: as §2
Mus musculus [37] = experiment: Anticonvulsant activity is the ability to increase the survival time of mouse ssubjected to bicuculline induced seizures at 24 hr after pretreament with compound (30 mg/kg, ip); type: functional
Rattus norvegicus [38] = species on record: Rattus norvegicus; experiment: Enzymatic hydrolysis of cholesteryl [14C]-compound by Rat Brain Homogenate at 60 min; type: functional; in short: as §6
Mus musculus [39] = experiment: Uptake of the [14C]-compound in mouse liver 15 minutes after sc administration of 24 mg/kg.; type: functional; details: route subcutaneous, in the assay text read “mouse brain” for “mouse liver”; in short: as §2
Mus musculus [40] = experiment: Anticonvulsant activity is the ability to increase the survival time of mouse ssubjected to bicuculline induced seizures at 24 hr after pretreament with compound (16 mg/kg, ip); type: functional
Mus musculus [41] = experiment: Anticonvulsant activity is the ability to delay the onset of bicuculline induced seizures in mouse at 24 hr after pretreament with compound (3 mg/kg, ip); type: functional; in short: as §4
Mus musculus [42] = experiment: Evaluation of General motor activity in mouse 60 mins postinjection (ip) of 3 mg/kg; type: functional; in short: as §3
Rattus norvegicus [43] = species on record: Rattus norvegicus; experiment: Enzymatic hydrolysis of cholesteryl [14C]-compound by Rat Brain Homogenate at 30 min; type: functional; in short: as §6
Mus musculus [44] = experiment: Evaluation of General motor activity in mouse 60 mins postinjection (ip) of 33 mg/kg*; type: functional; in short: as §3
Mus musculus [45] = experiment: Anticonvulsant activity is the ability to delay the onset of bicuculline induced seizures in mouse at 24 hr after pretreament with compound (30 mg/kg, ip); type: functional; in short: as §4
Mus musculus [46] = experiment: Uptake of the [14C]-compound in mouse brain 5 minutes after sc administration of 74 mg/kg.; type: functional; details: route subcutaneous; in short: as §2
Mus musculus [47] = experiment: Evaluation of General motor activity in mouse 60 mins postinjection (ip) of 128 mg/kg; type: functional; in short: as §3
Mus musculus [48] = experiment: Brain penetration index is the ratio of the uptake in brain/liver X 100, 5 min after sc administration of 74 mg/kg of the [14C]-compound.; type: functional; details: route subcutaneous; in short: as §5
Mus musculus [49] = experiment: Evaluation of General motor activity in mouse 60 mins postinjection (ip) of 60 mg/kg; type: functional; in short: as §3
Mus musculus [50] = experiment: Uptake of the [14C]-compound in mouse liver 5 minutes after sc administration of 74 mg/kg.; type: functional; details: route subcutaneous; in short: as §1

CC/C=C/C/C=C/C/C=C/CCCCCCCCOC(=O)CCCN
Liver concentration (Mus musculus [1]): 142 nmol/g | Brain concentration (Mus musculus [2]): 11 nmol/g | IC50 [3]: 40 µM | Motor activity (Mus musculus [4]): 74 | Survival time (Mus musculus [5]): 111 | Onset seizure (Mus musculus [6]): 73 | Survival time (Mus musculus [7]): 118 | Survival time (Mus musculus [8]): 62 | Survival time (Mus musculus [9]): 63 | Onset seizure (Mus musculus [10]): 50 | Onset seizure (Mus musculus [11]): 78 | Brain penetration index (Mus musculus [12]): 2% | Onset seizure (Mus musculus [13]): 40 | Brain concentration (Mus musculus [14]): 24.9 nmol/g | Brain concentration (Mus musculus [15]): 3.5 nmol/g | Onset seizure (Mus musculus [16]): 102 | Motor activity (Mus musculus [17]): 90 | Survival time (Mus musculus [18]): 68

NCCCC(=O)O [GAMMA-AMINOBUTYRIC ACID]
Motor activity (Mus musculus [19]): 100 | K [20]: 0.004

C[C@@H]1CC2C3CCC4=CC(=O)C=CC4(C)C3(F)C(O)CC2(C)C1(O)C(=O)COC(=O)CCCN (some centres not stated)
K [21]: 0.9 | Brain concentration (Mus musculus [22]): 21.5 nmol/g | Brain concentration (Mus musculus [23]): 8.7 nmol/g | Brain penetration index (Mus musculus [24]): 81% | Liver concentration (Mus musculus [25]): 10.8 nmol/g | Motor activity (Mus musculus [26]): 94

CC(C)CCCC(C)C1CCC2C3CC=C4CC(OC(=O)CCCN)CCC4(C)C3CCC12C (configuration not stated)
Survival time (Mus musculus [27]): 95 | Brain penetration index (Mus musculus [28]): 25% | Brain concentration (Mus musculus [29]): 0.79 nmol/g | Onset seizure (Mus musculus [30]): 129 | K [21]: 110 | Motor activity (Mus musculus [31]): 49 | IC50 [3]: 10 µM | Amount of unreacted substrate (Rattus norvegicus [32]): 53 | Onset seizure (Mus musculus [33]): 137 | Liver concentration (Mus musculus [34]): 0.69 nmol/g | Brain concentration (Mus musculus [35]): 0.17 nmol/g | Brain concentration (Mus musculus [36]): 0.6 nmol/g | Survival time (Mus musculus [37]): 104 | Amount of unreacted substrate (Rattus norvegicus [38]): 34.5 | Brain concentration (Mus musculus [39]): 0.67 nmol/g | Survival time (Mus musculus [40]): 101 and 109 | Onset seizure (Mus musculus [41]): 120 | Motor activity (Mus musculus [42]): 67 | Amount of unreacted substrate (Rattus norvegicus [43]): 43.5 | Motor activity (Mus musculus [44]): 15 | Onset seizure (Mus musculus [45]): 130

CCCCOC(=O)CCCN
Brain concentration (Mus musculus [46]): 19.2 nmol/g | Motor activity (Mus musculus [47]): 83 | Brain penetration index (Mus musculus [48]): 74% | Motor activity (Mus musculus [49]): 89 | Liver concentration (Mus musculus [50]): 28 nmol/g

— ChEMBL document CHEMBL1122655, “Gamma-aminobutyric acid esters. 1. Synthesis, brain uptake, and pharmacological studies of aliphatic and steroid esters of gamma-aminobutyric acid” (J Med Chem, 1984)
